Assay outcomes from PubChem BioAssay.
UPR XBP1 act = activators of adaptive arm of unfolded protein response (XBP1). activation, % at 20 µM. AID 463104. 330,000 tested, 0.33% active. CHO-XBP1 luciferase reporter, IRE1-XBP1 UPR activation, luminescence; percent of tunicamycin response, DMSO as zero;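 active means versus positive control, 20 µM dose yields 30% or more activation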
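Assay system: IRE1-XBP1 luciferase reporter CHO line. Input: 1000 cells/well. Buffer or medium: F12 with 10% serum. Doses: 20 µM, 1% DMSO. Times: overnight seeding at 37 °C, 6 h compound treatment at 37 °C. Technique: Steady-Glo luciferase glow luminescence, 10 min after reagent addition.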
hiPSC survival = increases survival of single human iPS cells | 360,000 tested, 0.044% active | hiPSC single-cell survival, ATPlite luminescence; 100% = ROCK inhibitor wells, 0% = DMSO | survival enhancement, % at 20 µM; in the data active means survival enhancement above about 18%;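 further: cells exposed to compounds for 16 hours before the ATP read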
Cardio protect = myocardial damage modulation in H9c2 cells; H9c2 cardiomyocytes, H2O2 injury protection, ATPLite, 2 h; protection from H2O2 cell death, % at 20 µM; 360,000 tested, 0.63% active;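 active means compounds giving at least 50% protection of heart cells from peroxide-induced death in the single-dose screen, raw or plate-pattern-corrected value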
CHOP inh = blocks CHOP induction under ER stress; CHO-K1 CHOP-promoter luciferase, tunicamycin-induced, 15-18 h; inhibition, % at 10 µM; 220,000 tested, 3.8% active; AID 2732;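 active means compounds that reduced the stress-induced luciferase reporter signal by more than about 70% of percent inhibition, limit read from the data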
CHOP UPR activ = activators of apoptotic arm of unfolded protein response (CHOP); CHO-CHOP luciferase reporter, UPR activation, luminescence; percent of tunicamycin response over DMSO baseline; activation, % at 10 µM; 330,000 tested, 0.34% active;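 active means at 10 µM dose, activation of 40% or more, normalized to positive control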
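Dosing – one dose, 10 µM in 0.5% DMSO · System – CHO-CHOP cells, stable luciferase reporter of PERK-eIF2a-CHOP signalling · Input – 500 cells/well · Control set – tunicamycin 10 µg/mL final as positive, DMSO-only wells as negative · Timing – 6 h compound treatment, 37 °C · Measure – % activation vs tunicamycin · Technique – luminescence read with Steady-Glo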
Numbers stand for hits; – = inactive; · = no result shown. Only a selection was taken, and hits are over-represented in it overall.

SMILES | UPR XBP1 act | hiPSC survival | Cardio protect | CHOP inh | CHOP UPR activ
CCC1=C(NCc2ccccc2)COC1=O | · | – | – | · | ·
CCN(CC)S(=O)(=O)c1ccc(N2CC(C(=O)NCc3ccco3)CC2=O)cc1 (stereo not given) | · | – | – | · | ·
Cc1cccnc1NC(=O)c1c(O)c2cccc3c2n(c1=O)CCC3 | – | – | – | 80 | –
O=C(CN1CCOCC1)N/N=C/C(Br)=C\c1ccccc1 | – | – | – | – | –
CC(/C=N/n1c(-c2cc(C)[nH]n2)n[nH]c1=S)=C\c1ccco1 | – | – | – | – | –
CN1CCc2nc3ccccc3c(C(=O)OCC(=O)N(CCC#N)c3ccccc3)c2C1 | – | – | 58.3 | – | –
Cc1ccccc1NC(=O)COC(=O)CCc1nc2ccccc2c(=O)[nH]1 | – | – | 65.0 | – | –
CCOC(=O)CSc1nnc(-c2cc(OC)c(OC)c(OC)c2)o1 | – | – | – | – | –
COc1ccc(-c2cnnc(N/N=C/c3ccc(O)cc3)n2)cc1 | – | – | – | 81.4 | –
Cc1ccc(O)c(C(=O)CC(=O)c2ccc(C(C)(C)C)cc2)c1 | – | – | 57 | · | –
CCC(=O)Nc1ccc(Nc2nc(C)c([N+](=O)[O-])c(Nc3ccc(NC(=O)CC)cc3)n2)cc1 | – | – | 70.4 | – | –
Fc1ccc(-n2nnc(-c3cnc4ccccc4c3)n2)cc1 | – | – | – | 72 | –
COCCn1ccc2c(OCC(=O)Nc3cc(OC)ccc3OC)cccc2c1=O | – | – | – | · | –
COc1cccc(/C=N/NC(=O)c2oc3nc(-c4ccccc4)cc(-c4ccco4)c3c2N)c1 | – | – | 56.3 | – | –
Cc1nc(Nc2ccc(Cl)c(Cl)c2)sc1C(=O)Nc1ccccc1 | – | – | – | 96.2 | –
Cc1cc(C)c2oc(-c3cccc(NC(=O)c4ccc(F)cc4)c3)nc2c1 | – | – | – | 91 | –
N#C/C(=C/c1ccncc1)c1nc2ccccc2c(=O)[nH]1 | – | – | – | – | –
COc1ccccc1-n1cnc2cc(NS(=O)(=O)c3ccc(Br)cc3)ccc21 | – | – | – | 78.8 | –
O=C(Nc1ccc(OCC(F)(F)C(F)F)c(C(F)(F)F)c1)c1ccccc1O | – | – | – | 108 | –
CCN1C(=O)[C@H]2[C@@H](c3ccc(C(F)(F)F)cc3)N[C@]3(CCCN(CC4CCCCC4)C3=O)[C@H]2C1=O | · | – | – | · | ·
COc1ccc(/C=N/Nc2nc(-c3cccnc3)nc3ccccc23)cc1OC | – | – | – | – | –
CNc1oc(-c2ccc(Cl)cc2)nc1P(=O)(c1ccccc1)c1ccccc1 | – | – | – | 71.0 | –
Cc1cc(C(C)(C)C)cc(C)c1C[n+]1ccc2ccccc2c1 | – | – | – | · | –
CN(C)CCN(C)C1CN(Cc2ccccc2)S(=O)(=O)C1 (stereo not given) | · | – | – | · | ·
O=C(CCCN1C(=O)/C(=C/c2ccccc2)SC1=S)Nc1ccccc1O | – | – | – | 82 | –
SMILES | UPR XBP1 act | hiPSC survival | Cardio protect | CHOP inh | CHOP UPR activ
O=C(Nc1ccccc1)c1cc(C2CCCN(C(=O)c3cccs3)C2)on1 (stereo not given) | · | – | – | · | ·
COCCNc1nc(Nc2ccc(C#N)cc2)c2sccc2n1 | · | – | – | · | ·
Cc1onc(-c2ccccc2Cl)c1C(=O)Nc1nnc(-c2ccc(Br)cc2)s1 | – | – | – | – | –
Cc1ccc(CNCC(O)(c2ccccc2)c2ccccc2)cc1 | – | – | – | · | –
CCCCCCCc1c(C)nc(N2CCOCC2)[nH]c1=O | – | – | – | 71.9 | –
COc1cc(Cl)cc(/C=C/c2ccc3cccc(O)c3n2)c1OC | – | – | 57.3 | · | –
CC1CC(=Cc2ccc(N)cc2)C(=O)O1 (stereo not given) | · | – | – | · | ·
CCCCn1c(NC(=O)CC)c(C#N)c2nc3ccccc3nc21 | – | – | – | 93.8 | –
CCOc1ccc(NS(=O)(=O)c2ccc(NS(C)(=O)=O)cc2)cc1 | – | – | – | – | –
CCc1nnc(NC(=O)CSc2nnc(CNc3ccc(OC)cc3)n2C)s1 | – | – | 68 | – | –
CCOC(=O)n1c(=O)n(Cc2ccc(Cl)c(Cl)c2)c2ccccc21 | – | – | – | 81.3 | –
Cc1ccccc1NC(=S)NC(NC(=O)COc1ccccc1)C(Cl)(Cl)Cl (stereo not given) | – | – | – | 83 | –
O=C(NCc1ccccn1)c1ccccc1OCc1ccccc1Cl | · | – | – | · | ·
CCOc1ccc(C2CC=C(C(C)=O)CN2S(=O)(=O)c2ccc(C)cc2)cc1 (stereo not given) | · | – | – | · | ·
CCCCNC(=O)C[C@@H]1C[C@@]2(C(=O)OC)CCCCC=C2N(CCC2=CCCCC2)C1=O | · | – | · | · | ·
OC(COc1cccc2ccccc12)CN1CCN(c2cccc(Cl)c2)CC1 (stereo not given) | – | – | – | 71 | –
Cc1ccc(C(=O)c2ccc([N+](=O)[O-])cc2)cc1 | – | – | – | – | –
O=C(Nc1cccc2c1[nH]c(=O)c1ccccc12)C(F)(F)F | · | – | – | · | ·
CC/C(C)=N/NS(=O)(=O)c1ccc(C)c([N+](=O)[O-])c1 | – | – | – | – | –
O=C(c1ccccc1)c1cc(-c2ccccc2)on1 | – | – | – | 92.6 | –
COc1cccc(/C=N/NC(=O)Cn2nc(C)c([N+](=O)[O-])c2C)c1O | – | – | 54 | – | –
Cc1ccc(Nc2nc(-c3cccnc3)nc3ccccc23)cc1 | – | – | – | – | –
CCOc1ccc(S(=O)(=O)N(C)C)cc1-c1nc2c(C(C)(C)C)nn(C)c2c(=O)[nH]1 | – | – | – | – | –
O=C1CCC2S/C(=C/Nc3ccc(C(F)(F)F)cc3)C(=O)N12 (stereo not given) | – | – | – | 94.9 | –
CCOC(=O)C1=C(N)c2ccccc2CC1C1CCCC1 (stereo not given) | – | – | – | 91 | –
SMILES | UPR XBP1 act | hiPSC survival | Cardio protect | CHOP inh | CHOP UPR activ
CNC(=O)/C(C#N)=C/c1ccc(-c2ccccc2[N+](=O)[O-])o1 | – | – | – | – | –
COc1ccc(CCNC(=O)c2cc(-c3cc(Cl)cc(Cl)c3)oc2C)cc1 | – | – | – | 70 | –
CCCCCCOC(=O)Sc1nc2ccccc2o1 | – | – | – | 95 | –
CC(O)CNc1nc2c(c(=O)n(Cc3ccc(Cl)c(Cl)c3)c(=O)n2C)n1C (stereo not given) | – | – | – | 78 | –
COC(=O)c1cccc(NC(=O)CN2CCOCC2)c1 | – | – | – | 72 | –
Cn1cc(C2=C(c3ccc(Cl)cc3Cl)C(=O)NC2=O)c2ccccc21 | – | – | – | 86.4 | –
CCN(CC)c1ccc(NC(=O)CCS(=O)(=O)c2ccc(Br)cc2)c(C)c1 | – | – | – | · | –
O=C(Nc1ccc(Cl)cc1)Nc1ccc(N2CCOCC2)cc1 | – | – | – | – | –
Cc1ccc(S(=O)(=O)c2c(C)nn(C(C)(C)C)c2OC(=O)C2CCCC2)cc1 | – | – | – | 76.8 | –
